According to ChEMBL document CHEMBL1138718, “CVT-4325: a potent fatty acid oxidation inhibitor with favorable oral bioavailability” (Bioorg Med Chem Lett, 2004):

Key:
[1] = Plasma clearance in rats after 1 mg/kg intravenous dose; conditions: rat; for clearance: plasma
[2] = Half life in rats after 1 mg/kg intravenous dose; conditions: rat, in vivo
[3] = Oral bioavailability in rat (dose 2 mg/kg); type: ADME, organism-based; conditions: in vivo
[4] = Area under curve for the compound was determined in rats after 2 mg/kg oral dose; type: ADME, organism-based; design: dose 2 mg/kg, route oral; conditions: rat, in vivo
[5] = Metabolic stability as percent of drug remaining after incubation with human liver S9 for 30 min was determined; type: ADME, subcellular, Liver S9 fraction; conditions: for remaining at 0.5 h: liver S9, read-out: Activity
Summary of the method: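 Incubation with human liver S9 (2 mg/mL) plus NADPH for 30 min, read as percent parent remaining. A standard was run in every assay, and data were accepted only if the standard fell within ±5% of its historical mean.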

[6] = Area under curve for the compound was determined in dog after 4 mg/kg oral dose; type: ADME, organism-based, Canis lupus familiaris; design: dose 4 mg/kg, route oral; conditions: in vivo
[7] = Half life in dog after 1 mg/kg intravenous dose; conditions: in vivo
[8] = Bioavailability in dog after 4 mg/kg oral dose; type: ADME, organism-based, Canis lupus familiaris; conditions: in vivo
[9] = Plasma clearance in dog after 1 mg/kg intravenous dose; conditions: in vivo
[10] = as above; conditions: in vivo; remark: listed apart in the source
[11] = Area under curve for the compound was determined in dog after 5 mg/kg oral dose; type: ADME, organism-based, Canis lupus familiaris; design: dose 5 mg/kg, route oral; conditions: in vivo
[12] = Half life in dog after 1 mg/kg intravenous dose; conditions: in vivo; remark: listed apart in the source
[13] = Bioavailability in dog after 5 mg/kg oral dose; type: ADME, organism-based, Canis lupus familiaris; conditions: in vivo

| Compound | remaining at 0.5 h [5] [%] | other results |
| --- | --- | --- |
| Cc1nc2cc(OC[C@H](O)CN3CCN(CC(=O)Nc4c(C)cccc4C)CC3)ccc2s1 | – | Plasma clearance ([1]; in vivo): 54.5 mL/min/kg; half-life [2]: 1.4 h; F [3]: 19%; AUC [4]: 30.5 ng·h/mL |
| Cc1nc2cc(OC[C@H](O)CN3CCN(Cc4noc(-c5ccc(Cl)cc5)n4)CC3)ccc2s1 | 48 | – |
| Cc1nc2cc(OC[C@H](O)CN3CCN(Cc4noc(-c5cccc(F)c5)n4)CC3)ccc2s1 | 42 | – |
| Cc1nc2cc(OC[C@H](O)CN3CCN(Cc4noc(-c5ccc(C(C)(C)C)cc5)n4)CC3)ccc2s1 | 18 | – |
| Cc1nc2cc(OC[C@H](O)CN3CCN(Cc4csc(-c5ccc(C(F)(F)F)cc5)n4)CC3)ccc2s1 | 40 | – |
| Cc1nc2cc(OC[C@H](O)CN3CCN(Cc4nnc(-c5ccc(C(C)(C)C)cc5)o4)CC3)ccc2s1 | 25 | – |
| Cc1nc2cc(OC[C@H](O)CN3CCN(Cc4nc(-c5ccc(Cl)c(Cl)c5)no4)CC3)ccc2s1 | 36 | – |
| Cc1nc2cc(OC[C@H](O)CN3CCN(Cc4noc(-c5ccc(F)cc5)n4)CC3)ccc2s1 | 50 | – |
| COc1ccc(-c2nc(CN3CCN(C[C@@H](O)COc4ccc5sc(C)nc5c4)CC3)no2)cc1 | 39 | – |
| Cc1nc2cc(OC[C@H](O)CN3CCN(Cc4nc(-c5ccc(C(F)(F)F)cc5)no4)CC3)ccc2s1 | 72 | – |
| Cc1nc2cc(OC[C@H](O)CN3CCN(Cc4noc(-c5cccc(Cl)c5)n4)CC3)ccc2s1 | 38 | – |
| Cc1nc2cc(OC[C@H](O)CN3CCN(Cc4nc(-c5ccc(Cl)cc5Cl)no4)CC3)ccc2s1 | 29 | – |
| Cc1cccc(-c2nc(CN3CCN(C[C@@H](O)COc4ccc5sc(C)nc5c4)CC3)no2)c1 | 31 | – |
| Cc1nc2cc(OC[C@H](O)CN3CCN(Cc4nnc(-c5ccc(C(F)(F)F)cc5)o4)CC3)ccc2s1 | 49 | – |
| Cc1nc2cc(OC[C@H](O)CN3CCN(Cc4nc(-c5ccc(C(C)C)cc5)no4)CC3)ccc2s1 | 21 | – |
| Cc1nc2cc(OC[C@H](O)CN3CCN(Cc4nnc(-c5ccc(Cl)cc5)o4)CC3)ccc2s1 | 34 | – |
| Cc1nc2cc(OC[C@H](O)CN3CCN(Cc4noc(-c5ccc(C(C)C)cc5)n4)CC3)ccc2s1 | 31 | – |
| Cc1nc2cc(OC[C@H](O)CN3CCN(Cc4noc(-c5ccc(Cl)cc5Cl)n4)CC3)ccc2s1 | 33 | – |
| Cc1nc2cc(OC[C@H](O)CN3CCN(Cc4noc(-c5ccc(C#N)cc5)n4)CC3)ccc2s1 | 56 | – |
| Cc1nc2cc(OC[C@H](O)CN3CCN(Cc4noc(-c5ccc(C(F)(F)F)cc5)n4)CC3)ccc2s1 | 74 | AUC [6]: 1776 ng·h/mL; half-life [7]: 13.6 h; clearance [1]: 22.5 mL/min/kg; Bioavailabiility [8]: 93%; Plasma clearance [9]: 12.2 mL/min/kg; half-life [2]: 3.2 h; bioavailability [3]: 38%; AUC ([4]; read-out: AUC): 282 ng·h/mL |
| Cc1nc2cc(OC[C@H](O)CN3CCN(Cc4nc(-c5ccc(Cl)cc5)no4)CC3)ccc2s1 | 66 | – |
| Cc1nc2cc(OC[C@H](O)CN3CCN(Cc4coc(-c5ccc(C(F)(F)F)cc5)n4)CC3)ccc2s1 | 43 | – |
| Cc1nc2cc(OC[C@H](O)CN3CCN(Cc4noc(-c5ccc(C(F)(F)F)cc5)n4)C[C@@H]3C)ccc2s1 | 43 | Plasma clearance [10]: 4.6 mL/min/kg; clearance [1]: 19.7 mL/min/kg; AUC [11]: 1093 ng·h/mL; half-life [2]: 4 h; bioavailability [3]: 29%; AUC ([4]; read-out: AUC): 253 ng·h/mL; half-life [12]: 65 h; Bioavailabiility [13]: 30% |
| Cc1nc2cc(OC[C@H](O)CN3CCN(Cc4nc(-c5ccc(C(F)(F)F)cc5)sc4C)CC3)ccc2s1 | 40 | – |
| Cc1nc2cc(OC[C@H](O)CN3CCN(Cc4noc(-c5ccc(Cl)c(Cl)c5)n4)CC3)ccc2s1 | 30 | – |
| Cc1nc2cc(OC[C@H](O)CN3CCN(Cc4nc(-c5ccc(C(C)(C)C)cc5)no4)CC3)ccc2s1 | 39 | – |
| Cc1nc2cc(OC[C@H](O)CN3CCN(Cc4noc(-c5ccc(Cl)cc5Cl)n4)C[C@@H]3C)ccc2s1 (stereo in doubt; 31) | 17 | – |
| Cc1nc2cc(OC[C@H](O)CN3CCN(Cc4noc(-c5ccc(Cl)cc5Cl)n4)C[C@@H]3C)ccc2s1 (stereo in doubt; 32) | – | Activity ([5]; s9, 0.5 h, 0.5 h): 30% |
